Screening results (PubChem BioAssay)
Shown are actives, neighbours in structure and some others; about 1.9% of the full set was active somewhere.
NPY-Y1 antag = blocks the human neuropeptide Y Y1 receptor | P25929 | HEK293-CNG Y1 cells, membrane potential fluorescence; NPY at EC95, then isoproterenol | inhibition, % at 3.6 µM | 1% of 200,000 active;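 active = inhibition above the campaign mean inhibition of all tested compounds plus 3 SD, cut at about 20% in these data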
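Test system: HEK293 cells co-expressing NPY Y1 receptor and cyclic-nucleotide gated channel; Also added: NPY (25 nM), isoproterenol (1 µM), Ro 20-1724 (25 µM); Compound dosing: one concentration, 3.6 µM, in 0.4% DMSO; Timing: dye 3 h, compound 60 min room temperature, stimulation 45 min; Technique: Membrane-potential fluorescent dye readout.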
NPY-Y2 antag = NPY-Y2 (human) receptor antagonism | NPY-Y2 expressing cells, antagonist mode | inhibition, % at 2.7 µM | AID 793 | P49146 | 0.99% of 140,000 active; in the data active = inhibition above about 17%
Target sequence (P49146 whole entry, looked up): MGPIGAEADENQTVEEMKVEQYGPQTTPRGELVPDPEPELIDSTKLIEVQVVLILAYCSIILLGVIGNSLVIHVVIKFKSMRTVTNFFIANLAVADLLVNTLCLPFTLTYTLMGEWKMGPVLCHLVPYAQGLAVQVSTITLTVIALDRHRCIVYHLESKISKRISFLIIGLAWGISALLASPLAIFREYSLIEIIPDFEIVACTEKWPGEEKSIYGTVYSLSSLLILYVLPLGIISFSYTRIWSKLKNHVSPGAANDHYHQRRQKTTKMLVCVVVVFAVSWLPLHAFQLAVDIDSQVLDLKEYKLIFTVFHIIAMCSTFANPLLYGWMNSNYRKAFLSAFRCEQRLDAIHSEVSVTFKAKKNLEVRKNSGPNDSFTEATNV
NPY-Y2 PAM-ag = potentiators or agonists of human neuropeptide Y receptor Y2. 0.45% of 220,000 active. activation, % at 3.6 µM. P49146. cells expressing NPY-Y2, potentiator/agonist read-out; in the data active = activation above about 27%;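 note: cells stimulated with NPY near EC25 plus isoproterenol at EC100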
NPY1 pot ag = potentiates or activates human NPY-Y1 receptor | P25929 | NPY-Y1 expressing cells, potentiator/agonist activation | activation, % at 3.6 µM | 0.37% of 220,000 active | AID 1304; in the data active = activation above about 33%, passing the limit was not always enough;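 note: cells stimulated with NPY at EC10 then isoproterenol at EC100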
NPY-Y2 confirm = confirmation of human NPY-Y2 receptor potentiators or agonists | shares compounds with NPY-Y2 PAM-ag | cell-based NPY-Y2 potentiator/agonist assay | activation, % at 3.6 µM | 20% of 450 active; in the data active = activation above about 33%
NPY-Y1 counter = counter-screen for NPY-Y2 potentiators or agonists: NPY-Y1 potentiators or agonists; shares compounds with NPY-Y2 PAM-ag; Y1 HEK293-CNG cells, membrane potential fluorescence; activation, % at 3.6 µM; 20% of 450 active; AID 1651; in the data active = activation above about 45%;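 note: cells stimulated with submaximal NPY then isoproterenol with phosphodiesterase inhibitor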
NPY-Y1 agonist 2 = activates human NPY-Y1, counter-screen for NPY-Y2 potentiators | shares compounds with NPY-Y2 PAM-ag | AID 1702 | activation, % at 3.6 µM | 37% of 450 active | HEK293 Y1-CNGC, membrane potential fluorescence, agonism;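 active = activation above the mean of DMSO-only control wells plus 3 SD, cut at about 18% in these data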;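 note: cells stimulated with 1 µM isoproterenol plus the PDE inhibitor Ro 20-1724; Y1 agonists lower the membrane potential dye signal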
CNGC inhibitor = blocks CNG channel activity, counter-screen for NPY-Y2 potentiators | 32% of 450 active | inhibition, % at 3.6 µM | HEK293-CNG parental, isoproterenol cAMP, membrane potential fluorescence | AID 1703 | shares compounds with NPY-Y2 PAM-ag;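 active = inhibition above the control-well mean plus 3 SD of those wells, cut at about 22% in these data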
Y2 agonist ctr = counter-screen for NPY-Y2 potentiators: agonists of human NPY-Y2 | 56% of 450 active | activation, % at 3.6 µM | HEK293 Y2/CNGC cells, membrane potential fluorescence, agonist mode | shares compounds with NPY-Y2 PAM-ag;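 active = activation above the mean of solvent-only control wells plus 3 SD, cut at about 10% in these data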;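 note: cells stimulated by isoproterenol with no NPY added so direct agonism is tested; agonism lowers probe fluorescence through less cAMP and CNG channel opening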
Large screens that a line does not name were inactive (follow-up assays come after a bar, where shown).

CCn1c(SCC(=O)N/N=C/c2ccc(C)o2)nnc1-c1ccc(C(C)(C)C)cc1	none
CN(C)c1ccc(/C=C(/NC(=O)c2ccccc2)C(=O)N/N=C/c2ccc([N+](=O)[O-])c(O)c2)cc1	NPY-Y2 PAM-ag 33.0 | NPY-Y2 confirm 33.9 | NPY-Y1 counter inactive | NPY-Y1 agonist 2 34.8 | CNGC inhibitor 25.8 | Y2 agonist ctr 27.3
COc1ccc(-n2c(C)cc(C(=O)COC(=O)Cn3cnc4ccccc43)c2C)cc1	NPY-Y2 PAM-ag 37.7 | NPY-Y2 confirm inactive | NPY-Y1 counter inactive | NPY-Y1 agonist 2 inactive | CNGC inhibitor inactive | Y2 agonist ctr inactive
CCSc1nnc(NC(=O)CCNS(=O)(=O)c2cc(Br)cnc2N)s1	NPY-Y2 PAM-ag 28.1 | NPY-Y2 confirm inactive | NPY-Y1 counter inactive | NPY-Y1 agonist 2 24.3 | CNGC inhibitor inactive | Y2 agonist ctr 24.3
COC(=O)c1cc(NS(=O)(=O)c2ccc(C)c3ccccc23)ccc1N1CCOCC1	none (no result: NPY-Y1 antag, NPY-Y2 antag)
O=C(O)c1ccc(Oc2c(C(F)(F)F)oc3cc(O)ccc3c2=O)cc1	NPY-Y2 PAM-ag 39.2 (no result: NPY-Y2 antag) | NPY-Y2 confirm inactive | NPY-Y1 counter inactive | NPY-Y1 agonist 2 inactive | CNGC inhibitor inactive | Y2 agonist ctr inactive
O=C(NCc1nc2ccccc2[nH]1)c1ccc(Cl)c(S(=O)(=O)N2CCCC2)c1	none
O=C(CN(c1cccc(C(F)(F)F)c1)S(=O)(=O)c1ccc(Cl)c([N+](=O)[O-])c1)NCc1ccc(F)cc1	NPY-Y2 PAM-ag 35.5 | NPY-Y2 confirm 67.8 | NPY-Y1 counter 84.7 | NPY-Y1 agonist 2 85.2 | CNGC inhibitor 64.0 | Y2 agonist ctr 79.0
Cc1ccc(N)c(C(O)(C(F)(F)F)C(F)(F)F)c1	none
O=C(NCCc1ccncc1)c1ccccc1F	none
Cc1cc(Cl)n2nc(C)c(-c3ccc(Cl)cc3)c2n1	NPY-Y2 PAM-ag 28.3 (no result: NPY-Y2 antag) | NPY-Y2 confirm 41.6 | NPY-Y1 counter 59.3 | NPY-Y1 agonist 2 58.8 | CNGC inhibitor 62.5 | Y2 agonist ctr 45.5
COc1ccc(Oc2ccc(/C=C/C(=O)c3ccc(O)cc3)cc2[N+](=O)[O-])cc1	NPY-Y2 PAM-ag 37.7 | NPY-Y2 confirm inactive | NPY-Y1 counter inactive | NPY-Y1 agonist 2 23.4 | CNGC inhibitor inactive | Y2 agonist ctr 11.2
CC(C)NC[C@@H](O)c1ccc(O)c(O)c1	NPY-Y2 PAM-ag 52.5 | NPY-Y2 confirm 54.1 | NPY-Y1 counter 51.0 | NPY-Y1 agonist 2 72.7 | CNGC inhibitor 57.4 | Y2 agonist ctr 53.6
COc1ccc2c(c1)cc(C(=O)O)n2C	none
Cc1ccc2[nH]c(C)c(/C=N/Nc3nc4ccccc4s3)c2c1	NPY-Y2 PAM-ag 38.1 | NPY-Y2 confirm 41.8 | NPY-Y1 counter 53.1 | NPY-Y1 agonist 2 31.4 | CNGC inhibitor 38.1 | Y2 agonist ctr 38.5
O=S(=O)(Nc1nc2ccccc2nc1Nc1cccc(S(=O)(=O)N2CCCCC2)c1)c1ccccc1	NPY-Y2 PAM-ag 37.9 | NPY-Y2 confirm 74.2 | NPY-Y1 counter 67.6 | NPY-Y1 agonist 2 65.1 | CNGC inhibitor 44.3 | Y2 agonist ctr 58.3
Cc1ccc(S(=O)(=O)N(C)CC(=O)OCC(=O)N2CCCC2=O)cc1	NPY-Y2 PAM-ag 49.6 (no result: NPY-Y2 antag) | NPY-Y2 confirm inactive | NPY-Y1 counter inactive | NPY-Y1 agonist 2 inactive | CNGC inhibitor inactive | Y2 agonist ctr inactive
CCOC(=O)c1[nH]c2cc3c(cc2c1NC(=O)CN1CCN(CCO)CC1)OCO3	none (no result: NPY-Y1 antag, NPY-Y2 antag)
CCOC(=O)c1nc(Nc2ccc(Nc3ccccc3)cc2)c2ccccc2n1	NPY-Y2 PAM-ag 32.8 (no result: NPY-Y2 antag) | NPY-Y2 confirm 35.1 | NPY-Y1 counter inactive | NPY-Y1 agonist 2 inactive | CNGC inhibitor inactive | Y2 agonist ctr 32.8
